According to ChEMBL document CHEMBL4825662 (J Med Chem, 2021):
Values after ≈ are worked out from the molar mass of the structure shown.

How the values were obtained:
[1] = Protein binding in human plasma assessed as unbound fraction at 5 uM by LC-MS/MS analysis based equilibrium dialysis method; assay type: ADME, cell-free
[2] = Apparent permeability across apical to basolateral side in MDCK-MDR1 cells at 10 uM measured at 60 mins by LC-MS/MS analysis; assay type: ADME, cell-based, Canis lupus familiaris; conditions: dog, MDCK-MDR1
[3] = Half life in rat hepatocytes at 3 uM measured up to 60 mins by LC-MS/MS analysis; assay type: ADME, cell-based, Hepatocyte
[4] = Cmax in CD1 mouse at 10 mg/kg, po measured after 0.083 to 24 hrs by UHPLC-TOF method; assay type: ADME, organism-based; design: route oral, time 0.083-24 hrs, dose 10 mg/kg; conditions: in vivo
[5] = Oral bioavailability in Beagle dog at 3 mg/kg measured after 0.03 to 24 hrs by UHPLC-TOF method; assay type: ADME, organism-based, Canis lupus familiaris; conditions: in vivo, 3 mg/kg, time 0.03-24 hrs
Method in brief: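 Dogs examined by a veterinary surgeon before each session, fed 2 h post-dose, water ad libitum, dosed as amorphous-solid suspension. Serial blood into heparinized tubes, centrifuged at 4 °C for 10 min at 3000g; plasma snap-frozen at −20 °C. IV sampling 2 min–24 h, oral 15 min–24 h. Plasma analysed by UHPLC-quadrupole-TOF MS.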

[6] = Intrinsic clearance in rat hepatocytes at 3 uM assessed per million cells measured up to 60 mins by LC-MS/MS analysis; assay type: ADME, cell-based, Hepatocyte; conditions: read-out: CLH
[7] = Tmax in CD1 mouse at 10 mg/kg, po measured after 0.083 to 24 hrs by UHPLC-TOF method; assay type: ADME, organism-based; conditions: in vivo, time 0.083-24 hrs
Method in brief: (§1)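 Male CD-1 mice, acclimatized and individually housed, dosed IV and PO as amorphous-solid suspension. Terminal cardiac-puncture blood into heparinized tubes on wet ice, centrifuged at 4 °C within 15 min; plasma snap-frozen at −20 °C. IV arm sampled 2 min–24 h, oral arm 5 min–24 h. Plasma analysed by UHPLC-quadrupole-TOF MS.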

[8] = Cmax in Beagle dog at 3 mg/kg, po measured after 0.03 to 24 hrs by UHPLC-TOF method; assay type: ADME, organism-based, Canis lupus familiaris; design: route oral, dose 3 mg/kg, time 0.03-24 hrs; conditions: in vivo
[9] = Half life in CD1 mouse at 1 mg/kg, iv measured after 0.03 to 24 hrs by UHPLC-TOF method; assay type: ADME, organism-based; conditions: in vivo, time 0.03-24 hrs
[10] = Tmax in Beagle dog at 3 mg/kg, […] by UHPLC-TOF method; assay type: ADME, organism-based, Canis lupus familiaris; conditions: in vivo, po
[11] = test system: Human orthopneumovirus; assay: Antiviral activity against Respiratory syncytial virus A2 infected in human Huh7 cells by Plaque reduction assay; assay type: functional, organism-based; conditions: A2, Huh-7
Method in brief: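 Huh-7 cells were infected with RSV strain A2 in the presence of compound. Values are the average of at least two testing occasions.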

[12] = Half life in Beagle dog hepatocytes at 3 uM assessed per million cells measured up to 60 mins by LC-MS/MS analysis; assay type: ADME, cell-based, Canis lupus familiaris, Hepatocyte
[13] = Half life in Beagle dog liver microsomes preincubated followed by NADPH addition and measured up to 45 mins by LC-MS/MS analysis
[14] = Half life in human hepatocytes at 3 uM measured up to 60 mins by LC-MS/MS analysis; assay type: ADME, cell-based, Hepatocyte
[15] = Protein binding in rat plasma assessed as unbound fraction at 5 uM by LC-MS/MS analysis based equilibrium dialysis method; assay type: ADME, cell-free
[16] = Efflux ratio of apparent permeability in MDCK-MDR1 cells at 10 uM measured at 60 mins by LC-MS/MS analysis; assay type: ADME, cell-based, Canis lupus familiaris; conditions: dog, MDCK-MDR1
[17] = Intrinsic clearance in Beagle dog liver microsomes preincubated followed by NADPH addition and measured up to 45 mins by LC-MS/MS analysis; assay type: ADME, Canis lupus familiaris, Microsome
[18] = Half life in human liver microsomes preincubated followed by NADPH addition and measured up to 45 mins by LC-MS/MS analysis; assay type: ADME, Microsome
[19] = Protein binding in dog plasma assessed as unbound fraction at 5 uM by LC-MS/MS analysis based equilibrium dialysis method; assay type: ADME, cell-free, Canis lupus familiaris
[20] = Half life in Beagle dog at 0.3 mg/kg, iv measured after 0.03 to 24 hrs by UHPLC-TOF method; assay type: ADME, organism-based, Canis lupus familiaris; conditions: in vivo, time 0.03-24 hrs
Method in brief: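 Dogs dosed IV as a suspension of amorphous solid. Serial blood at 2, 5, 15 min and 1, 2, 4, 8, 12, 24 h into heparinized tubes, centrifuged at 4 °C for 10 min at 3000g. Plasma snap-frozen and stored at −20 °C, then analysed by UHPLC-TOF.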

[21] = Half life in CD1 mouse at 10 mg/kg, po measured after 0.083 to 24 hrs by UHPLC-TOF method; assay type: ADME, organism-based; conditions: in vivo, time 0.083-24 hrs
[22] = Intrinsic clearance in human hepatocytes at 3 uM assessed per million cells measured up to 60 mins by LC-MS/MS analysis; assay type: ADME, cell-based, Hepatocyte; conditions: read-out: CLH
[23] = Volume of distribution at steady state in CD1 mouse at 1 mg/kg, iv measured after 0.083 to 24 hrs by UHPLC-TOF method; assay type: ADME, organism-based; conditions: in vivo, time 0.083-24 hrs, read-out: Vdss; method in brief: as §1
[24] = Cytotoxicity against human HepG2 cells by MTT assay; assay type: cell-based
Method in brief: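 Viability was assessed by MTT after culture with compound at 0.01 nM to 100 μM, run in parallel with plaque reduction assays. Values are the average of at least two testing occasions.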

[25] = Intrinsic clearance in human liver microsomes preincubated followed by NADPH addition and measured up to 45 mins by LC-MS/MS analysis; assay type: ADME, Microsome
[26] = Half life in Beagle dog at 3 mg/kg, po measured after 0.03 to 24 hrs by UHPLC-TOF method; assay type: ADME, organism-based, Canis lupus familiaris; conditions: in vivo, time 0.03-24 hrs
[27] = Oral bioavailability in CD1 mouse at 10 mg/kg measured after 0.03 to 24 hrs by UHPLC-TOF method; assay type: ADME, organism-based; conditions: in vivo, time 0.03-24 hrs; method in brief: as §1
[28] = Intrinsic clearance in Sprague-Dawley rat liver microsomes preincubated followed by NADPH addition and measured up to 45 mins by LC-MS/MS analysis; assay type: ADME, Microsome
[29] = Apparent permeability across basolateral side to apical side in MDCK-MDR1 cells at 10 uM measured at 60 mins by LC-MS/MS analysis; assay type: ADME, cell-based, Canis lupus familiaris; conditions: dog
[30] = Thermodynamic solubility in PBS at 1 to 100 uM at pH 7.4 by HPLC-UV method; assay type: physicochemical; conditions: dose 1-100 µM, read-out: Therm_solubility
[31] = Clearance in CD1 mouse at 1 mg/kg, iv measured after 0.083 to 24 hrs by UHPLC-TOF method; assay type: ADME, organism-based; conditions: in vivo, time 0.083-24 hrs
[32] = Intrinsic clearance in Beagle dog hepatocytes at 3 uM assessed per million cells measured up to 60 mins by LC-MS/MS analysis; assay type: ADME, cell-based, Canis lupus familiaris, Hepatocyte; conditions: read-out: CLH
[33] = Clearance in Beagle dog at 0.3 mg/kg, iv measured after 0.03 to 24 hrs by UHPLC-TOF method; assay type: ADME, organism-based, Canis lupus familiaris; conditions: in vivo, time 0.03-24 hrs
[34] = Half life in Sprague-Dawley rat at 10 mg/kg, po measured after 0.25 to 24 hrs by UHPLC-TOF method; assay type: ADME, organism-based; conditions: in vivo, time 0.25-24 hrs
[35] = Clearance in Sprague-Dawley rat at 1 mg/kg, iv administered […] measured after 0.02 to 24 hrs by tandem liquid chromatography/mass spectrometry; assay type: ADME, organism-based; conditions: in vivo, time 0.02-24 hrs
[36] = Cmax in Sprague-Dawley rat at 10 mg/kg, po measured after 0.02 to 24 hrs by UHPLC-TOF method; assay type: ADME, organism-based; design: route oral, dose 10 mg/kg, time 0.02-24 hrs; conditions: in vivo
[37] = Oral bioavailability in CD1 mouse at 5 mg/kg measured after 0.03 to 24 hrs by UHPLC-TOF method; assay type: ADME, organism-based; conditions: in vivo, time 0.03-24 hrs; method in brief: as §1
[38] = Cmax in CD1 mouse at 5 mg/kg, po measured after 0.03 to 24 hrs by UHPLC-TOF method; assay type: ADME, organism-based; design: route oral, time upper 24 hrs, time lower 0.03 hrs, dose 5 mg/kg; conditions: in vivo
[39] = Cmax in Sprague-Dawley rat at 5 mg/kg, po administered via gavage measured after 0.02 to 24 hrs by tandem liquid chromatography/mass spectrometry; assay type: ADME, organism-based; design: route oral, dose 5 mg/kg, time upper 24 hrs, time lower 0.02 hrs; conditions: in vivo
Method in brief: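 Male Sprague–Dawley rats weighing 200–250 g, 3 per route, were used. The i.v. bolus was 1 mg/kg at 1 mg/mL in 40:60 dimethylacetamide/saline. Oral gavage doses were 5 or 10 mg/kg at 5 mg/mL in 1% methyl cellulose with 0.1% Tween 80. Heparinized blood was taken at 0.02–24 h (ten time points). Plasma was analyzed by LC-MS/MS after acetonitrile precipitation.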

[40] = Tmax in Sprague-Dawley rat at 10 mg/kg, po measured after 0.02 to 24 hrs by UHPLC-TOF method; assay type: ADME, organism-based; conditions: Sprague-Dawley, in vivo, time 0.02-24 hrs, read-out: Tmax
[41] = Volume of distribution at steady state in Sprague-Dawley rat at 1 mg/kg, iv administered […] measured after 0.02 to 24 hrs by tandem liquid chromatography/mass spectrometry; assay type: ADME, organism-based; conditions: in vivo, time 0.02-24 hrs, read-out: Vdss
Method in brief: (§2)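 Male Sprague–Dawley rats (200–250 g), 3 per route. IV bolus at 1 mg/kg, 1 mg/mL in 40:60 dimethylacetamide/saline; oral gavage at 5 or 10 mg/kg, 5 mg/mL in 1% methyl cellulose, 0.1% Tween 80 in water. Serial blood at 0.02–24 h (ten points) into heparin, spun at 4 °C, plasma frozen; acetonitrile protein precipitation, ESI LC-MS/MS with matrix curve and internal standards.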

[42] = Oral bioavailability in Sprague-Dawley rat at 10 mg/kg administered via gavage measured after 0.02 to 24 hrs by tandem liquid chromatography/mass spectrometry; assay type: ADME, organism-based; conditions: in vivo, time 0.02-24 hrs; method in brief: as §2
[43] = Tmax in CD1 mouse at 5 mg/kg, po measured after 0.083 to 24 hrs by UHPLC-TOF method; assay type: ADME, organism-based; conditions: in vivo, time 0.083-24 hrs; method in brief: as §1

NCc1ccc2c(c1)nc(CN1C(=O)C3(CC3)c3ccc(F)cc31)n2C1CCOCC1 showed a fraction unbound at 5 µM [1] of 0.548, a Papp A→B at 1 h, 10 µM [2] of 0.4 ×10⁻⁶ cm/s and a half-life at 3 µM [3] of 1.02 h. It also gave a Cmax [4] of 450 ng/mL, an F [5] of 163% and a hepatocyte CLint at 3 µM [6] of 21.2 µL/min/1e6 cells. The Tmax [7] was 1.7 h, the Cmax [8] was 505 ng/mL and the half-life [9] was 1.7 h. It also gave a Tmax [10] of 0.5 h, an EC50 [11] of 2.4 nM and a half-life at 3 µM [12] greater than 16.7 h. The half-life [13] was 55.8 h, the half-life at 3 µM [14] was 3.28 h and the fraction unbound at 5 µM [15] was 0.399. The efflux ratio at 1 h, 10 µM [16] was 94, the intrinsic clearance [17] was 0.4 µL/min and the half-life [18] was 0.348 h. For the same compound, the fraction unbound at 5 µM [19] was 0.497, the half-life [20] was 5.2 h and the half-life [21] was 1.4 h. For the same compound, the hepatocyte CLint at 3 µM [22] was 7.1 µL/min/1e6 cells, the Vd [23] was 5.5 L/kg and the CC50 [24] was greater than 25000 nM. For the same compound, the “intrinsic clearance (CLint)” value [25] was 66.4 µL/min, the half-life [26] was 3.1 h and the bioavailability [27] was 39.4%. It also gave a Microsomal intrinsic clearance [28] of 5.2 µL/min, a Papp B→A at 1 h, 10 µM [29] of 40.6 ×10⁻⁶ cm/s and a solubility thermodynamic [30] of 1270 µM (≈ 534 µg/mL). It also gave a clearance [31] of 58 mL/min/kg, a hepatocyte CLint at 3 µM [32] of 0.8 µL/min/1e6 cells and a clearance [33] of 19.2 mL/min/kg.
Compound NCc1ccc2c(c1)nc(CN1C(=O)C3(CC3)c3cccc(F)c31)n2CCCC(F)(F)F has a Papp A→B at 1 h, 10 µM [2] of 0.4 ×10⁻⁶ cm/s, a half-life [34] of 0.8 h and a half-life [9] of 2.4 h. For the same compound, the clearance [35] was 209 mL/min/kg, the EC50 [11] was 2.3 nM and the efflux ratio at 1 h, 10 µM [16] was 7.5. It also gave an intrinsic clearance [17] of 2 µL/min, a Cmax [36] of 44.3 ng/mL and a bioavailability [37] of 12.9%. For the same compound, the Vd [23] was 11.3 L/kg, the Cmax [38] was 110 ng/mL and the Cmax [39] was 44.3 ng/mL. The Tmax [40] was 2.1 h, the CC50 [24] was greater than 25000 nM and the “intrinsic clearance (CLint)” value [25] was 2.9 µL/min. For the same compound, the Vd [41] was 11 L/kg, the Microsomal intrinsic clearance [28] was 0.7 µL/min and the bioavailability [42] was 13.8%. The Papp B→A at 1 h, 10 µM [29] was 2.7 ×10⁻⁶ cm/s, the solubility thermodynamic [30] was 1180 µM (≈ 526 µg/mL) and the clearance [31] was 76 mL/min/kg. For the same compound, the Tmax [43] was 2 h.
